The source of these data is ChEMBL document CHEMBL4038327, “Inhibitory Kappa B Kinase α (IKKα) Inhibitors That Recapitulate Their Selectivity in Cells against Isoform-Related Biomarkers” (J Med Chem, 2017).

For data set [1], the target named is T1, Inhibitor of nuclear factor kappa-B kinase subunit beta (Homo sapiens, UniProt O14920).
T1 sequence (O14920 whole entry): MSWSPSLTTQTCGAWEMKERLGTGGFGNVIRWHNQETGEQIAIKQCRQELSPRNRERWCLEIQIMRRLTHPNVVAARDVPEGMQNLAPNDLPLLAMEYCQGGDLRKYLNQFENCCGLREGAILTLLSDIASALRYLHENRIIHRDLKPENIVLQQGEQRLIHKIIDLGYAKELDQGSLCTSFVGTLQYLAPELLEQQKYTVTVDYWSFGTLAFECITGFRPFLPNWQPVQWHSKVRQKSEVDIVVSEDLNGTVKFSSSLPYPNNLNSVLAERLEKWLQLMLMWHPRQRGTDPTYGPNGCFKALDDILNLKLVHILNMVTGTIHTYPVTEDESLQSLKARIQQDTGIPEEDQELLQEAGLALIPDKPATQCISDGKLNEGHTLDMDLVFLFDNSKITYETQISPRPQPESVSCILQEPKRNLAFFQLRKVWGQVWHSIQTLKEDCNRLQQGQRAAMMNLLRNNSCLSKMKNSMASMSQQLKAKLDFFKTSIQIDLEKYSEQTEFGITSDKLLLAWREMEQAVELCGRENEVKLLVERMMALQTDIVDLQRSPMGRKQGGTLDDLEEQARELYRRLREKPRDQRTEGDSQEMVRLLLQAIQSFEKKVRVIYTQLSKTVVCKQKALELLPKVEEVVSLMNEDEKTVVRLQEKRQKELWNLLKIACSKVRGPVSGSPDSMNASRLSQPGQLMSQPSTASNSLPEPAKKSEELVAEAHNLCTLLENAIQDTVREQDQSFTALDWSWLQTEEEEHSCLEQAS
Briefly: Inhibition of IKKbeta in human U2OS cells assessed as TNFalpha induced IkBalpha degradation at 100 uM preincubated for 1 hr followed by TNFalpha stimulation for 30 mins by Western blot analysis. In kind it is cell-based. The conditions noted are these: 0.5 h. The method in brief:
(§1)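 U2OS cells were grown in McCoy's 5A medium at 37 °C under 5% CO2 and made quiescent by 24 h serum deprivation. They were then pretreated with compound before agonist stimulation in serum-free medium. Phospho-p100, IκBα levels and phospho-p65 (Ser536) were assessed by Western blot.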
For orientation: A western blot detects proteins with antibodies after separation by electrophoresis.

Data set [2] addresses T1, Inhibitor of nuclear factor kappa-B kinase subunit beta. Briefly: Inhibition of IKKbeta in human U2OS cells assessed as decrease in TNFalpha induced p65 phosphorylation at ser536 residues at 100 uM preincubated for 1 hr followed by TNFalpha stimulation for 30 mins by Western blot analysis. It is filed as cell-based. Particulars: 0.5 h; call rule not given here. The method in brief: as §1
Data set [3] deals with T2, Inhibitor of nuclear factor kappa-B kinase subunit alpha (Homo sapiens) (UniProt O15111).
T2 sequence (whole entry): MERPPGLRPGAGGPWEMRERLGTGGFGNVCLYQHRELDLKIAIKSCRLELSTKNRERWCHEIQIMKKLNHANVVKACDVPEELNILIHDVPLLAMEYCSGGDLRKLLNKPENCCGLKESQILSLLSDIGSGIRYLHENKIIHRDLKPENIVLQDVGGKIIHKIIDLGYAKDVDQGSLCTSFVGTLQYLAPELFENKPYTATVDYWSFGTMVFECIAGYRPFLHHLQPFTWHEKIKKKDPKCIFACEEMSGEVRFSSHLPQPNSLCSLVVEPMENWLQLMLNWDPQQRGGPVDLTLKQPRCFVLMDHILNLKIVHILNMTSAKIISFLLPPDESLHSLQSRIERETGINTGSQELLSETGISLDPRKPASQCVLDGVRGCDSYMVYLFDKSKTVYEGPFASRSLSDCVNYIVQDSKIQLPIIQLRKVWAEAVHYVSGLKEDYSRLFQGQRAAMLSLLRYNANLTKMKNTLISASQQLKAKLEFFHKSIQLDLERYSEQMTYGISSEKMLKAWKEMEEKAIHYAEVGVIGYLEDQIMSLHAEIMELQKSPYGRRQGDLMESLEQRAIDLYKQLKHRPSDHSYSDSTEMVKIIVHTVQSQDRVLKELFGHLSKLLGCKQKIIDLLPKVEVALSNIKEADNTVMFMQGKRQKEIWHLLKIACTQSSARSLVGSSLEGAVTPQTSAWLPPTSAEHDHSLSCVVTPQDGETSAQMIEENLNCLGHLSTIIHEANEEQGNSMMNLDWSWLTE
Briefly: (§2) Inhibition of IKKalpha in human U2OS cells assessed as decrease in FCS induced p100 phosphorylation at ser866/870 residues preincubated for 1 hr followed by FCS stimulation for 4 hrs by Western blot analysis. It is filed as cell-based. In a few lines:
as §1

Data set [4] concerns the target T3, Inhibitor of nuclear factor kappa-B kinase subunit alpha (Homo sapiens, UniProt O15111).
T3 sequence (O15111 whole entry): T2 sequence (whole entry)
The data set is described as §2. In kind it is cell-based. The method in brief: as §1

In data set [5] the target is T4, Inhibitor of nuclear factor kappa-B kinase subunit alpha (Mus musculus) (UniProt Q60680).
T4 sequence (whole entry): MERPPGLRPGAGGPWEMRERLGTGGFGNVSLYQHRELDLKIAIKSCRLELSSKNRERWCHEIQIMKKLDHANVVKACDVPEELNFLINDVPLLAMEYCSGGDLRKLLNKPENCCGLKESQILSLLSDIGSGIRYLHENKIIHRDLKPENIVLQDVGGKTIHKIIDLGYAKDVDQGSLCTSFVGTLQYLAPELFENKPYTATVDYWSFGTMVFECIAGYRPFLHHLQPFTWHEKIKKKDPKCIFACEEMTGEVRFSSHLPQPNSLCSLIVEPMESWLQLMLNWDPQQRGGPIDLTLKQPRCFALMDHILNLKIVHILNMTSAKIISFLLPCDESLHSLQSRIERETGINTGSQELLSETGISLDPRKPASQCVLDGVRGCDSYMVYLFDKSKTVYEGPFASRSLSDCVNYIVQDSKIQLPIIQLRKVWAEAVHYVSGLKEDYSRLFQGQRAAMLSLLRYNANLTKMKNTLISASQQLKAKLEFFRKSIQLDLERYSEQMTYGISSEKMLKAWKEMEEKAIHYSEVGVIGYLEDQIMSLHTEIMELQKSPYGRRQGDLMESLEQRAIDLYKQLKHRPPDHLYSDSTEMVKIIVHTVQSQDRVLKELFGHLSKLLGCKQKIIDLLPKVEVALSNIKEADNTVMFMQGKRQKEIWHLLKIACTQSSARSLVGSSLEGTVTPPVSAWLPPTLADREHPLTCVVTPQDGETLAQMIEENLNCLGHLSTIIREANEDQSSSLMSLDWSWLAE
Briefly: Inhibition of IKKalpha in IKKbeta knockout mouse embryonic fibroblast cells harboring Adv.NF-kB.luc assessed as IL-1beta induced NF-kB transcriptional activation at 100 uM pretreated for 1 hr followed by IL-1beta stimulation for 6 hrs by luciferase reporter gene assay relative to control. Also on record: scale not given: the % may be the effect or the level left. The method in brief:
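IKKβ knockout MEFs infected with Adv.NF-kB.luc (up to 300 pfu/cell, 24 h, 10% DMEM), replated and serum-starved 24 h. Pretreated 1 h with compound, then IL-1β (10 ng/mL) for 6 h. Lysis buffer contained 0.2 mM luciferin, and luminescence was read as RLU. Results are expressed as % of IL-1β + DMSO stimulation.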

The target of data set [6] is T3, Inhibitor of nuclear factor kappa-B kinase subunit alpha. Briefly: Inhibition of recombinant human N-terminal GST-tagged IKKalpha (1 to 745 residues) expressed in baculovirus expression system using biotinylated IkBalpha as substrate after 60 mins by DELFIA.
For data set [7], the target named is T1, Inhibitor of nuclear factor kappa-B kinase subunit beta. Briefly: Inhibition of recombinant full length human IKKbeta expressed in baculovirus infected sf9 insect cells using biotinylated IkBalpha as substrate after 60 mins by DELFIA. In a few lines:
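Recombinant IKKβ (37 nM) was incubated with biotinylated IκB-α (Ser32) peptide (0.375 μM) and 40 μM ATP in Tris-HCl pH 7.5 with MgCl2, EDTA, DTT and BSA for 60 min at 30 °C. The reaction was quenched with EDTA and captured on streptavidin. Detection used anti-phospho-IκBα (Ser32/36) mAb plus Eu-anti-mouse IgG, read by time-resolved fluorescence (340/615 nm). Apparent Ki was obtained via Cheng–Prusoff, n=3.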

Consider `N#Cc1c[nH]c2nc(N)nc(-c3ccc(CO)cc3)c12`, for which the “inhibition (INH)” value in data set [1] and in data set [2] was “Not Active” each time. For the same compound, the inhibition result in data set [3] was “Dose-dependent effect”. For the same compound, the IC50 in data set [4] lay in the range of 13.9 to 19.1 µM. Further, the Activity in data set [5] turned out to be 18.8%. The Ki in data set [6] was determined as 0.65 µM; in data set [7] it was 2.3 µM.

Usually IC50 stands for the concentration that gives 50% inhibition. One may read the Ki as a dissociation constant, usually derived from enzyme kinetics or from competition with a known ligand.
